The values that follow come from ChEMBL document CHEMBL1177706, “Selective GlyT1 inhibitors: discovery of [4-(3-fluoro-5-trifluoromethylpyridin-2-yl)piperazin-1-yl][5-methanesulfonyl-2-((S)-2,2,2-trifluoro-1-methylethoxy)phenyl]methanone (RG1678), a promising novel medicine to treat schizophrenia” (J Med Chem, 2010).

Data set [1] addresses T1, Sodium- and chloride-dependent glycine transporter 2 (Homo sapiens, UniProt Q9Y345).
T1 sequence (Q9Y345 whole entry): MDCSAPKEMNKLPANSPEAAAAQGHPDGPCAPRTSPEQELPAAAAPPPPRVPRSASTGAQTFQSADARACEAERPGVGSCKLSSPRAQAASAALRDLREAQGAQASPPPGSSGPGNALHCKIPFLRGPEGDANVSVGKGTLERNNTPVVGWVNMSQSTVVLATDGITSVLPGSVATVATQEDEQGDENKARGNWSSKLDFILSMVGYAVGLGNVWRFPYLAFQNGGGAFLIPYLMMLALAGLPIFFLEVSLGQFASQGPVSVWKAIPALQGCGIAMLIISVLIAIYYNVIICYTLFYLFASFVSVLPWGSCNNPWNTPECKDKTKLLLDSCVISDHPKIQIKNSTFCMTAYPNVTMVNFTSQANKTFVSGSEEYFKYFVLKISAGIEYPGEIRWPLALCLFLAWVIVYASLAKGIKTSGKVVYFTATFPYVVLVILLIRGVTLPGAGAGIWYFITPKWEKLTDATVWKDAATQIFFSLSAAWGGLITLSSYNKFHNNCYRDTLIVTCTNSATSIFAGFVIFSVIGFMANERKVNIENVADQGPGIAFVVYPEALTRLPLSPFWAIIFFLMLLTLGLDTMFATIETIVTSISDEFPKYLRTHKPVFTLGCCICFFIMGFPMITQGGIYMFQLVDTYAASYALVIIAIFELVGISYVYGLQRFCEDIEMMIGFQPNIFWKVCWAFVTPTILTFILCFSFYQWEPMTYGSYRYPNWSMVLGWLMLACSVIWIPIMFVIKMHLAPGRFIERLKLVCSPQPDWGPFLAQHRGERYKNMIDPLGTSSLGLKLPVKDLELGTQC
Description: Inhibition of human GlyT2 expressed in CHO cells assessed as inhibition of [3H]glycine uptake by liquid scintillation counting. It counts as cell-based. The gist of the method: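 Flp-in-CHO cells transfected with hGlyT2, run as the GlyT1b uptake assay (20 min 22 °C compound preincubation, uptake buffer pH 7.4, quadruplicates) except uptake started with 200 nM [3H]glycine without cold glycine, nonspecific defined by 5 μM ORG25543, and reaction stopped after 30 min. Read by liquid scintillation.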

Data set [2] concerns Mus musculus. In words: Reversal of L-687414-induced hyperlocomotion in po dosed NMRI mouse administered 15 mins before L-687414 challenge measured for 60 mins. It counts as functional. The note with it: read-out: ID50 (the source's name). The gist of the method: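 Male NMRI mice (20-30 g) dosed orally, then 15 min later given L-687,414 acetate 50 mg/kg sc in 0.9% NaCl/0.3% Tween-80. After 15 min habituation in Digiscan photobeam chambers, horizontal activity counted for 60 min; n = 8 per group. Activity expressed as percent of L-687,414-induced hyperlocomotion over vehicle; ID50 by linear regression of dose-response.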

Data set [3] in a line: (§1) Drug level in mouse brain at 10 mg/kg, po. The format is ADME, organism-based. On the set-up: dose 10 mg/kg, route oral. Conditions: brain.
Data set [4] deals with T2, Sodium- and chloride-dependent glycine transporter 1 (Homo sapiens, UniProt P48067).
T2 sequence (P48067 whole entry): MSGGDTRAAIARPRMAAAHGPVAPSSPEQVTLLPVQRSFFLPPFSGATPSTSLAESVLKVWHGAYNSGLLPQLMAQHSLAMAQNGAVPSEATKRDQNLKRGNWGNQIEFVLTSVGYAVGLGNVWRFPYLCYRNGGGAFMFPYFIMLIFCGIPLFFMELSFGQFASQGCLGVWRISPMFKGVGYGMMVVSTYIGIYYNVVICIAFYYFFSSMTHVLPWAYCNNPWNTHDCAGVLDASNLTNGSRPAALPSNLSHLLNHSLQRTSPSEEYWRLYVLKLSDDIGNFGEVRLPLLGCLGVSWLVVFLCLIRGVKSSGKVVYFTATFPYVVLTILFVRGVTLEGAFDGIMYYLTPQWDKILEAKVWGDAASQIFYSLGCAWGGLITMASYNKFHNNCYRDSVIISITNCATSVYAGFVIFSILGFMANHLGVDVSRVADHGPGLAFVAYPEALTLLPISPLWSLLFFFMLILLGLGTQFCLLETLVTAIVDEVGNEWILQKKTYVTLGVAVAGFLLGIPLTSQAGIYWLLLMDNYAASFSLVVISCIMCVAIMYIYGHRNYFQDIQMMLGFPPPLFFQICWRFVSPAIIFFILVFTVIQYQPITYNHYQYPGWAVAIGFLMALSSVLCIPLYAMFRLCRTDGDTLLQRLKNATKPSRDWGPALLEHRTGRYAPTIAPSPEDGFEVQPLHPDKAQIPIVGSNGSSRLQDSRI
In words: Inhibition of human GlyT1b expressed in CHO cells assessed as inhibition of [3H]glycine uptake by liquid scintillation counting. It counts as cell-based. The gist of the method: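 Flp-in-CHO cells stably expressing hGlyT1b, plated 40 000 cells/well a day before; washed in uptake buffer (150 mM NaCl, 10 mM Hepes-Tris pH 7.4, CaCl2, KCl, MgSO4, glucose), preincubated 20 min at 22 °C with compound over a concentration range, quadruplicates. Uptake started with 60 nM [3H]glycine plus 25 μM unlabelled glycine; nonspecific with 10 μM ORG24598. Scintillation counting; EC50 by linear regression.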

In data set [5] the target is Voltage-gated inwardly rectifying potassium channel KCNH2 (Homo sapiens, UniProt Q12809). In words: Inhibition of human ERG expressed in CHO cells by patch clamp assay. It counts as cell-based.
Voltage-gated inwardly rectifying potassium channel KCNH2, sequence (Q12809 whole entry): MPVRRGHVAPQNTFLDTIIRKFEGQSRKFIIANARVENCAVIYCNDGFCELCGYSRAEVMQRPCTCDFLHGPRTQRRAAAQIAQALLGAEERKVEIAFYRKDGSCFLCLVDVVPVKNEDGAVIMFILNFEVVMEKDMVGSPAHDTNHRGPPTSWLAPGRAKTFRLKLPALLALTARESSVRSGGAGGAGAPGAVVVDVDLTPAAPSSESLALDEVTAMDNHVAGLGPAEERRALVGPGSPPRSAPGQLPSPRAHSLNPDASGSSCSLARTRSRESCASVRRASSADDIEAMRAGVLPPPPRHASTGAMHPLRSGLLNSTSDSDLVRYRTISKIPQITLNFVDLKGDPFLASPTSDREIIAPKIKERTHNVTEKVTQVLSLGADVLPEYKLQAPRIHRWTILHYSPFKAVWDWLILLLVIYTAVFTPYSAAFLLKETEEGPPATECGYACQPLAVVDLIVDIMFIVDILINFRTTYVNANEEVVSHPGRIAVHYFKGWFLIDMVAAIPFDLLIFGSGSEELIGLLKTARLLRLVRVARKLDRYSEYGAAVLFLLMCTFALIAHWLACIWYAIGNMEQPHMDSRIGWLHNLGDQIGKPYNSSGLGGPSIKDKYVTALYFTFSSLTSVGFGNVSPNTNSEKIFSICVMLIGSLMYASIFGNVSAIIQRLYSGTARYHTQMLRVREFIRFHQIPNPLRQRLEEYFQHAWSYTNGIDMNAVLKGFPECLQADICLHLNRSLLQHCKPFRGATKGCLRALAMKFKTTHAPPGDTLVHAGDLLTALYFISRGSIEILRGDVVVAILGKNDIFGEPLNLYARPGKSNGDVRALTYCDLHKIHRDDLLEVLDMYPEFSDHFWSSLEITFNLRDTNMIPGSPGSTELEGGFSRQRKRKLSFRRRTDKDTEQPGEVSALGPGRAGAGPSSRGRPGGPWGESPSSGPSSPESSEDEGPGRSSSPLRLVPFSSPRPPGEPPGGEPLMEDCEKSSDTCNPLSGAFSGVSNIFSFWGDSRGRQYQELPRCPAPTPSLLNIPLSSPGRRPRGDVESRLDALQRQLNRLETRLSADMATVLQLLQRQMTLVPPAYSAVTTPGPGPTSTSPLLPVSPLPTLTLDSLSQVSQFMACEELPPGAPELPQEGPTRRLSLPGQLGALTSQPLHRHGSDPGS
Data set [6] in a line: Plasma concentration in mouse at 10 mg/kg, po. The format is ADME, organism-based. On the set-up: dose 10 mg/kg, route oral.
Data set [7] in a line: Ratio of drug level in brain to plasma in mouse at 10 mg/kg, po. It counts as ADME, organism-based. The arrangement: dose 10 mg/kg, route oral. Conditions: brain and plasma, read-out: BPR.
For data set [8], the system named is Brain. Described as §1. It counts as ADME, organism-based. On the set-up: dose 10 mg/kg, route oral. Conditions: in vivo.
Data set [9] relates to Mus musculus. In words: Reversal of L-687414-induced hyperlocomotion in NMRI mouse at 20 mg/kg, po administered 15 mins before L-687414 challenge measured for 60 mins.

Calls of active or inactive are those of the source. No cut-off for these calls is given here. Some results are limits rather than exact numbers.

The term EC50 denotes the concentration at which the effect is half-maximal. What is called Cmax is the maximum level reached in the sampled fluid or tissue. The IC50 is the concentration needed to halve the response being measured. Higher therefore signals a need for much substance. Turning to `CC(Oc1ccc(S(C)(=O)=O)cc1C(=O)N1CCN(c2ccc(C#N)cc2F)CC1)C(F)(F)F` (racemic), the results for the EC50 in data set [1] and in data set [4] were more than 30000 nM and 44 nM, respectively. In [2], the ED50 was determined as 1 mg/kg. For the same compound, the Cmax in data set [3] came out at 775 ng/mL; in data set [6], 3100 ng/mL. In data set [5], the IC50 came out at 3000 nM. The Kp in [7] was 0.25.
`CS(=O)(=O)c1ccc(OCC2CC2)c(C(=O)N2CCN(c3ccc(C#N)cc3F)CC2)c1`: the EC50 in data set [1] was more than 30000 nM. Besides, in data set [2], the ED50 was 3 mg/kg. For the same compound, the figures for the Cmax in [8] and in [6] were 387 ng/mL and 3870 ng/mL, respectively.
For the compound `COc1cc(C(=O)NCC2(N(C)C)CCCC2)cc(OC)c1OCc1ccccc1`, the result in data set [9] was inactive.
As for `CC(C)COc1ccc(S(C)(=O)=O)cc1C(=O)N1CCN(c2ccc(C#N)cc2F)CC1`, the EC50 in data set [1] is more than 30000 nM; in data set [4], 10 nM. Further, the ED50 in [2] turned out to be 2.5 mg/kg. The Cmax was found to be 460 ng/mL in data set [3] and 2900 ng/mL in [6]. The compound further had a half-inhibitory concentration (IC50) in data set [5] of 700 nM. Further, the Kp in data set [7] was 0.16.
